The test system of test [1] is L. major promastigotes. In words: Parasite counting method. The format is cell-based. As to conditions: microscopic counting, 24, 48 and 72 h at 24 °C. Put shortly: (§1)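 Promastigotes (L. major MRHO/IR/75/ER; L. tropica MRHO/IR/02/Mash10), grown in RPMI 1640 with 20% heat-inactivated FBS and pen-strep, were seeded at 1 × 10^6/mL in log phase. They were exposed to 3.12–1000 µM test compound (DMSO stock diluted in PBS) for 24, 48 and 72 h at 24 °C. Fixed parasites were counted daily in a Neubauer chamber at 400x. Triplicate; AmB 0.93 µM reference; repeated-measures ANOVA.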

Test [2] concerns L. tropica promastigotes. In words: Parasite counting method. As to conditions: microscopic counting, 24, 48 and 72 h at 24 °C. It is filed as cell-based. In a few lines: as §1
The test system of test [3] is L. major intracellular amastigotes. In words: Anti-intracellular amastigote activity in J774A.1 macrophages. As to conditions: Leishmania species not given. The format is cell-based, L. major (MRHO/IR/75/ER). Put shortly:
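SI = CC50/IC50. For amastigotes, J774A.1 cells (10^5/well) were seeded on coverslips for 24 h at 37 °C, 5% CO2, then infected with stationary-phase metacyclic promastigotes (10:1) for 24 h. Test compound 1.32–1000 µM was added for 72 h, then cells were methanol-fixed and Giemsa-stained; amastigotes per 100 macrophages were counted. […] Triplicates.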

Turning to `CNC(=S)NN=Cc1ccc(OC)cc1` [Compound 5g, N-Methyl-2-(4-methoxybenzylidene)hydrazine-1-carbothioamide], the “effect on promastigote count (in words)” value in test [1] and in test [2] was “significant reduction in promastigote count” each time.

In the case of `O=[N+]([O-])NC(=S)NN=Cc1ccc(Br)cc1` [Compound 5j, 2-(4-Bromobenzylidene)-N-nitrohydrazine-1-carbothioamide], the “effect on promastigote count (in words)” value in test [1] and in test [2] was “mild effect” in each case.

As to `CNC(=S)NN=Cc1ccc(O)c(OC)c1` [Compound 5b, 2-(4-Hydroxy-3-methoxybenzylidene)-N-methylhydrazine-1-carbothioamide], the “effect on promastigote count (in words)” value in test [1] and in test [2] was “significant reduction in promastigote count” each time.

In the case of `CNC(=S)NN=Cc1ccc(Br)cc1` [Compound 5e, 2-(4-Bromobenzylidene)-N-methylhydrazine-1-carbothioamide], the “effect on promastigote count (in words)” value in test [1] and in test [2] was “significant reduction in promastigote count” in each case.

`CNC(=S)NN=Cc1ccc([N+](=O)[O-])cc1` [Compound 5f, 2-(4-Nitrobenzylidene)-N-methylhydrazine-1-carbothioamide]: the “effect on promastigote count (in words)” value in test [1] and in test [2] was “significant reduction in promastigote count” each time.

For the compound `CNC(=S)NN=Cc1ccc(C)cc1` [Compound 5c, N-Methyl-2-(4-methylbenzylidene)hydrazine-1-carbothioamide], the “effect on promastigote count (in words)” value in test [1] and in test [2] was “mild” in each case.

As to `CNC(=S)NN=Cc1ccc(OC)c(OC)c1` [Compound 5a, 2-(3,4-Dimethoxybenzylidene)-N-methylhydrazine-1-carbothioamide], the “effect on promastigote count (in words)” value in test [1] and in test [2] was “significant reduction in promastigote count” throughout.

`S=C(NN=Cc1ccc(Br)cc1)Nc1cccnc1` [Compound 5n, 2-(4-Bromobenzylidene)-N-(pyridin-3-yl)hydrazine-1-carbothioamide]: the “reduction of the number of amastigotes toward the untreated negative control” value in test [3] was 20–25%. Also, the “effect on promastigote count (in words)” value in test [1] and in test [2] was “limited activity” in each case.

As to `COc1ccc(C=NNC(=S)Nc2cccnc2)cc1OC` [Compound 5o, 2-(3,4-Dimethoxybenzylidene)-N-(pyridin-3-yl)hydrazine-1-carbothioamide], the “reduction of the number of amastigotes toward the untreated negative control” value in test [3] is 20–25%. The “effect on promastigote count (in words)” value in test [1] and in test [2] was “limited activity” each time.

The values are drawn from article PMC12246158 (Scientific Reports, 2025).
